Screening data (PubChem BioAssay)
NSD2 HMT inh: NSD2 histone methyltransferase inhibitors, primary screen, biochemical, AlphaScreen, single concentration, set 2; NSD2 peptide methylation, 120 min; inhibition, % at 12.5 µM; hit rate 0.54% among 310,000; Histone-lysine N-methyltransferase NSD2 (Homo sapiens), O96028; in the data active = inhibition above about 50%
ARNT TACC3 PPI: disruptors of ARNT/TACC3 protein interaction, primary screen, biochemical, AlphaScreen, single concentration; inhibition, % at 9.99 µM; AlphaScreen His-ARNT PAS-B/GST-TACC3 binding, luminescence; TACC3 fragment carries E629A point mutation; hit rate 0.66% among 390,000;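 active = mean inhibition of replicates at least 50% and at least half of replicates each reaching 50%; inconclusive = half or more replicates reach 50% but mean below 50%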;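 note: 0% = complete ARNT plus TACC3 wells and 100% = ARNT alone without TACC3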
SR-BI uptake up: activators of SR-BI mediated DiI-HDL uptake, primary screen, ldlA[mSR-BI] CHO cells, DiI fluorescence; 3 h; 100 = double the neutral-control signal; activation, % at 12.5 µM; hit rate 0.096% among 320,000; AID 504775, 2011;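 active = mean replicate activation of at least 60% and every replicate at or above 60%; inconclusive = mean or all-replicate condition met, but not both; inactive = mean below 60% and not all replicates reaching 60%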;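 note: 0% = median plate neutral-control signal and 100% = twice that signal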
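Test system: SR-BI-overexpressing, LDLR-lacking CHO cells. Measured by: DiI fluorescence, bottom read. Medium: Ham's F12 with 0.5% BSA, HEPES 25 mM, pH 7.4. Timing: 3 h uptake period with compound, 37 °C.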
sPLA2-III inh: human group III sPLA2 inhibitors, primary screen, biochemical, QFRET, BODIPY PC-A2 liposome substrate; Group 3 secretory phospholipase A2 (Homo sapiens), Q9NZ20; QFRET BODIPY PC-A2 liposome hydrolysis, fluorescence; inhibition, % at 12.2 µM; hit rate 0.56% among 370,000;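 active = inhibition above mean plus 3 SD of compounds lying within the high and low control bounds, cut at about 19% in these data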;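 note: 0% = median of test compound wells and 100% = no enzyme DMSO wells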
SR-BI HDL uptake: inhibitors of SR-BI mediated HDL lipid uptake, primary screen, ldlA[mSR-BI] cells, fluorescence, single point; Scavenger receptor class B member 1 (Mus musculus), Q61009; ldlA[mSR-BI] CHO cells, DiI-HDL uptake fluorescence, 3 h; inhibition, % at 12.5 µM; hit rate 0.96% among 320,000;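 active = mean replicate inhibition of at least 70% and a set share of replicates each scoring 70 or more; inconclusive = meets just one of the two criteria; inactive = fails both criteria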;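 note: 0% = median of neutral control wells and 100% = median of positive control wells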
Target sequence (Q61009 whole entry, looked up): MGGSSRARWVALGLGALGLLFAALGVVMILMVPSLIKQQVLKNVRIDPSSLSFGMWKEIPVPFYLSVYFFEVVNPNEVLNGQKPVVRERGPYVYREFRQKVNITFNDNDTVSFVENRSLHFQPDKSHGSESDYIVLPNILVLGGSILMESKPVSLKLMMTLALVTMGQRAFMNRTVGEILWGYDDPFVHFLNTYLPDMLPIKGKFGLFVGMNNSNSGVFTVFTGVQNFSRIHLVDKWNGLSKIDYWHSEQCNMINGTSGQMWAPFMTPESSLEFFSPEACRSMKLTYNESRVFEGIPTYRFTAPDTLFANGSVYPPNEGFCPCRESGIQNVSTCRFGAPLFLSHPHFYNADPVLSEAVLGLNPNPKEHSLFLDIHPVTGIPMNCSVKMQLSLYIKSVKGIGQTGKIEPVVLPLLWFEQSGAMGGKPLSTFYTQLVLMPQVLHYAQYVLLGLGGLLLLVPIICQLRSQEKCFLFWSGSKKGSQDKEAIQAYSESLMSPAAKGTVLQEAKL
Xi reactivation: activators of inactive X chromosome reactivation, primary screen, imaging, XiGFP fibroblasts, GFP high-content imaging, set 2 | AID 743238, 2013 | XiGFP mouse fibroblasts, % GFP-positive cells imaging, 3 d; cells co-treated with 5-aza-dC sensitizer; scaled so ellipticine positive control = 100% | hit rate 0.055% among 360,000 | activation, % at 7.58 µM;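 active = mean normalized replicate activation at least 10% and every replicate at or above 10%; inconclusive = only one of the two criteria met; inactive = mean below 10% and not all replicates reach 10%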;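 note: 0% = median of on-plate neutral control wells and 100% = ellipticine 6 µM median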
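Material: XiGFP fibroblasts, SV40-immortalized; Buffer or medium: DMEM containing 5-aza-dC; Compound dosing: single point; Times: 3 days compound exposure.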
hGIII sPLA2 conf: human group III sPLA2 inhibitors, confirmation, biochemical, QFRET, triplicate; shares compounds with sPLA2-III inh; recombinant hGIII-sPLA2, BODIPY PC-A2 QFRET fluorescence; inhibition, % at 12.2 µM; hit rate 34% among 2,000; AID 743280, 2014;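 active = mean inhibition across triplicates above the hit cutoff set in the earlier primary screen, cut at about 19% in these data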;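 note: 0% = enzyme with DMSO and 100% = DMSO wells lacking enzyme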
BODIPY interf: 535nm fluorescence optical interference, confirmation, artefact control for HGIII-sPLA2 inhibitor project, biochemical, QFRET; shares compounds with sPLA2-III inh; BODIPY FL product fluorescence interference; inhibition, % at 12.2 µM; hit rate 8.5% among 2,000; AID 743282, 2014;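 active = average inhibition above the solvent-only control mean plus 3 SD, cut at about 6% in these data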;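 note: 0% = DMSO with substrate plus product and 100% = DMSO with substrate alone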
BODIPY interf DR: 535nm fluorescence optical interference, dose response, artefact control for HGIII-sPLA2 inhibitor project, biochemical, QFRET. shares compounds with sPLA2-III inh. BODIPY FL product fluorescence interference, cell-free. IC50, µM. 240 tested, under 10 active. AID 743455, 2014;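 active = IC50 at or below 10 µM; inactive = IC50 above 10 µM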
Starred values were filed as active, the others as inactive; ? = inconclusive; . = no result given. Most compounds without a hit are left out; they make up all but 2% or so of the library.

SMILES	NSD2 HMT inh	ARNT TACC3 PPI	SR-BI uptake up	sPLA2-III inh	SR-BI HDL uptake	Xi reactivation	hGIII sPLA2 conf	BODIPY interf	others
COc1c(/C=C2\SC(=Nc3ccccc3Cl)NC2=O)cccc1[N+](=O)[O-]	7	-7	-13	-11	13	0	.	.
Cc1ccc(C)c(-n2c(-c3ccco3)n[nH]c2=S)c1	-3	-7	1	21*	-1	0	21*	3
Cc1cc(C)nc(Sc2ccc([N+](=O)[O-])cc2[N+](=O)[O-])n1	-3	-5	19	20*	-19	1	3	-1
CC(NC(=O)/C(C#N)=C/c1ccco1)c1ccccc1 (configuration not stated)	-13	-6	10	20*	-10	0	0	-3
CCCCC(=O)NC(c1cccs1)c1cc(Cl)c2cccnc2c1O (configuration not stated)	.	4	-2	24*	2	0	32*	0	BODIPY interf DR=>122
CC(=O)Nc1cccc(NC(=O)/C=C/c2ccc(S(=O)(=O)N3CCOCC3)cc2)c1	-1	.	-57	-8	57	0	.	.
CO[C@@H](CN(C)S(=O)(=O)c1cccc(Cl)c1)[C@@H](C)CN([C@@H](C)CO)S(=O)(=O)c1ccc(Cl)cc1	.	7	.	.	.	0	.	.
CCn1c(=O)c2c(nc3n2CCCN3CCc2ccc(OC)c(OC)c2)n(C)c1=O	3	14	-8	6	8	0	.	.
CCOc1ccc(C2CC(c3ccc(CC)cc3)Nc3nc(N)nn32)cc1 (configuration not stated)	.	0	31	22*	-31	0	0	-15
COc1cccc(CN2CC(C(=O)NCc3ccc(C)o3)CCC2=O)c1 (configuration not stated)	28	-3	15	0	-15	0	.	.
COc1ccc(C(=O)NCC(=O)N/N=C/c2c(C)[nH]c3ccccc23)cc1	-3	-4	-11	-3	11	0	.	.
c1ccc(CSc2ccc(-c3ccc4c(c3)OCO4)nn2)cc1	7	23	27	23*	-27	0	1	-7
COc1ccc(NC(=O)c2cn(-c3ccccc3)nc2-c2ccncc2)cc1	0	-3	-49	-3	49	0	.	.
COc1cc(OC)nc(NC(=O)C(C)C)n1	.	-1	35	20*	-35	1	3	0
Cc1ccc(-n2c(=S)[nH]c3c(oc4ccccc43)c2=O)cc1	-1	-13	.	25*	.	0	5	-3
CC1CCCN(C(=S)Nc2ccc3nc4n(c(=O)c3c2)CCCCC4)C1 (configuration not stated)	-2	.	16	27*	-16	0	10	-10
CCNC(=S)N(CCc1c(C)[nH]c2ccc(OC)cc12)Cc1cccnc1	11	8	-12	9	12	0	.	.
O=C(Nc1ccc(SC(F)F)cc1)C1CC(=O)N(Cc2ccccc2)C1 (configuration not stated)	-5	1	12	-21	-12	0	.	.
CCC(=O)Nc1ccc(C(=O)NCc2ccccn2)cc1	0	.	-6	20*	6	0	-1	-2
N#Cc1ccc(N2Cc3ccccc3C2=NC(=O)c2cccs2)cc1	-2	-5	21	-4	-21	0	.	.
Cc1cccc(-n2c(C)n[nH]c2=S)c1	-1	-15	.	12	.	.	.	.
CO[C@@H]1CN(C)C(=O)c2ccc(NC(=O)C3CCCC3)cc2OC[C@@H](C)N(C)C[C@H]1C	.	-7	.	.	.	0	.	.
COc1ccc(NC(=S)NCCCN2CCOCC2)cc1	-2	0	3	22*	-3	0	1	0
CCOC(=O)[C@H]1[C@H]2COc3cc(OC)ccc3[C@@H]2N2C(=O)c3cc(F)ccc3NC(=O)[C@@]12C	.	-5	-20	31*	20	0	11	-9
COc1ccc(CCCc2n[nH]c(=S)o2)cc1C	1	-3	0	13	0	1	.	.
SMILES	NSD2 HMT inh	ARNT TACC3 PPI	SR-BI uptake up	sPLA2-III inh	SR-BI HDL uptake	Xi reactivation	hGIII sPLA2 conf	BODIPY interf	others
CCCCNCc1nc2ccccc2c(=O)[nH]1	0	1	1	27*	-1	0	15	-2
O=c1c2ccccc2[nH]c(=S)n1Cc1cccnc1	6	1	17	20*	-17	.	11	-5
C/C=C/c1ccccc1[C@@H]1[C@@H](CO)N(C(=O)NC2CCCCC2)[C@H]1C#N	.	.	.	.	.	0	.	.
N#Cc1ccccc1Cn1c(=O)n(CCCC(=O)NCc2ccc3c(c2)OCO3)c(=O)c2ccccc21	-1	-5	7	21*	-7	.	-2	-10
CCOc1ccccc1OCCOCCN1CC(C)OC(C)C1 (configuration not stated)	1	5	22	2	-22	.	.	.
CCNC(=O)N1c2ccc(OCC)cc2C(C)=CC1(C)C	10	45	-67	-5	67	.	.	.
COc1ccc(N(CC(=O)NC2CCCC2)C(=O)Cn2nnc(-c3ccc(C)o3)n2)cc1	-3	-2	.	-1	.	0	.	.
Cc1ccc(S(=O)(=O)CNC(=S)c2ccc3ccccc3c2)cc1	1	4	-22	20*	22	.	24*	0
O=C(Nc1ccc([N+](=O)[O-])cn1)c1cccnc1	-1	-6	19	20*	-19	0	5	-4
Cc1ccc2nc(Cl)c3cc(C(=O)N(CCN(C)C)Cc4ccco4)sc3c2c1	11	11	-19	4	19	0	.	.
COc1ccc2c(c1)C1NC(=S)N[C@@](C)(O2)C1C(=O)Nc1ccccc1 (some centres not stated)	0	10	-10	21*	10	.	24*	-3
COc1cccc(-c2nc(-c3ccccc3)c3ccc(Cl)cc3n2)c1	.	.	.	20*	.	0	-3	-6
